From ChEMBL document CHEMBL6092204, “Synthesis of pyridyl pyrimidine hedgehog signaling pathway inhibitors and their antitumor activity in human pancreatic cancer” (Eur J Med Chem, 2024)
Active and inactive are the calls of the source. The calls are words filed in the database; no cut-off is given here.

Assays:
[1] = Inhibition of Hh signaling pathway in mouse NIH3T3 cells incubated for 48 hrs by Gli luciferase reporter assay; assay type: cell-based; conditions: NIH3T3, 48 h
In short: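 Reporter cells were seeded in 96-well plates, incubated overnight, then treated for 48 h. Lysate luciferase activity was measured with a dual-luciferase system, and firefly signal was normalised to Renilla.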

PANC-1 [2] = test: Induction of apoptosis in human PANC-1 cells assessed as viable cells at 10 uM incubated for 48 hrs by Annexin V-FITC/PI staining based flow cytometry (reference value: 93.2 %); assay type: functional; conditions: read-out: Activity
PANC-1 [3] = test: Induction of apoptosis in human PANC-1 cells assessed as early apoptotic cells at 10 uM incubated for 48 hrs by Annexin V-FITC/PI staining based flow cytometry (reference value: 1.88 %); assay type: functional
PANC-1 [4] = test: Induction of apoptosis in human PANC-1 cells assessed as late apoptotic cells at 10 uM incubated for 48 hrs by Annexin V-FITC/PI staining based flow cytometry (reference value: 2.74 %); assay type: functional
PANC-1 [5] = test: Induction of apoptosis in human PANC-1 cells assessed as necrotic cells at 10 uM incubated for 48 hrs by Annexin V-FITC/PI staining based flow cytometry (reference value: 2.24 %); assay type: functional
BXPC-3 [6] = test: Induction of apoptosis in human BXPC-3 cells assessed as viable cells at 10 uM incubated for 48 hrs by Annexin V-FITC/PI staining based flow cytometry (reference value: 91.5 %); assay type: functional; conditions: read-out: Activity
BXPC-3 [7] = test: Induction of apoptosis in human BXPC-3 cells assessed as early apoptotic cells at 10 uM incubated for 48 hrs by Annexin V-FITC/PI staining based flow cytometry (reference value: 1.11 %); assay type: functional
BXPC-3 [8] = test: Induction of apoptosis in human BXPC-3 cells assessed as late apoptotic cells at 10 uM incubated for 48 hrs by Annexin V-FITC/PI staining based flow cytometry (reference value: 6.72 %); assay type: functional
BXPC-3 [9] = test: Induction of apoptosis in human BXPC-3 cells assessed as necrotic cells at 10 uM incubated for 48 hrs by Annexin V-FITC/PI staining based flow cytometry (reference value: 0.71 %); assay type: functional
BxPC-3 [10] = test: Antitumor activity aginst human BxPC-3 cells xenografted in BALB/c nude mouse assessed as tumor growth inhibition at 15 mg/kg, ip qd for 21 days; conditions: time 21.0 day

| SMILES | IC50 [1] [nM] | other results |
| --- | --- | --- |
| Cc1ccc(NC(=O)c2ccc(Nc3nccc(-c4cccnc4)n3)cc2)cc1F | 46.4 | – |
| COc1cc(NC(=O)c2ccc(Nc3nccc(-c4cccnc4)n3)cc2)cc(OC)c1 | 29.7 | – |
| O=C(Nc1cccnc1)c1ccc(Nc2nccc(-c3cccnc3)n2)cc1 | 28.1 | – |
| COc1ccccc1NC(=O)c1ccc(Nc2nccc(-c3cccnc3)n2)cc1 | 9.1 | – |
| CN1CCN(c2ccc(NC(=O)c3ccc(Nc4nccc(-c5cccnc5)n4)cc3)cc2)CC1 | 4.5 | – |
| COc1ccc(NC(=O)c2ccc(Nc3nccc(-c4cccnc4)n3)cc2)cc1OC | 22.5 | – |
| Cc1cccc(NC(=O)c2ccc(Nc3nccc(-c4cccnc4)n3)cc2)c1 | 13.8 | – |
| O=C(Nc1cccc(C(F)(F)F)c1)c1ccc(Nc2nccc(-c3cccnc3)n2)cc1 | 25.6 | – |
| Cc1cc(F)cc(NC(=O)c2ccc(Nc3nccc(-c4cccnc4)n3)cc2)c1 | 10.3 | – |
| CCOc1ccc(NC(=O)c2ccc(Nc3nccc(-c4cccnc4)n3)cc2)cc1 | 12.2 | – |
| CS(=O)(=O)c1ccc(C(=O)Nc2ccc(Cl)c(-c3ccccn3)c2)c(Cl)c1 [VISMODEGIB] | 15.1 | viability at 10 µM (PANC-1 [2]): 91.8%; Activity (PANC-1 [3]): 2.2%; Activity (PANC-1 [4]): 3.3%; Activity (PANC-1 [5]): 2.68%; viability at 10 µM (BXPC-3 [6]): 90.6%; Activity (BXPC-3 [7]): 1.05%; Activity (BXPC-3 [8]): 7.55%; Activity (BXPC-3 [9]): 0.77%; inhibition (BxPC-3 [10]): Active |
| O=C(Nc1ccc(N2CCOCC2)cc1)c1ccc(Nc2nccc(-c3cccnc3)n2)cc1 | 17.3 | – |
| O=C(Nc1cccc(F)c1)c1ccc(Nc2nccc(-c3cccnc3)n2)cc1 | 15.9 | – |
| Cc1ccccc1NC(=O)c1ccc(Nc2nccc(-c3cccnc3)n2)cc1 | 14.6 | – |
| CNCc1ccc(C)c(NC(=O)c2ccc(Nc3nc(-c4ccccc4)c4ccccc4n3)cc2)c1 [BMS-833923] | 5.5 | – |
| O=C(Nc1ccc(F)cc1)c1ccc(Nc2nccc(-c3cccnc3)n2)cc1 | 35.3 | – |
| COc1cc(NC(=O)c2ccc(Nc3nccc(-c4cccnc4)n3)cc2)cc(OC)c1OC | 18.6 | – |
| O=C(Nc1ccc(Cl)cc1)c1ccc(Nc2nccc(-c3cccnc3)n2)cc1 | 24.8 | – |
| COc1ccc(NC(=O)c2ccc(Nc3nccc(-c4cccnc4)n3)cc2)cc1 | 14.2 | – |
| O=C(Nc1ccc(N2CCOCC2)c(F)c1)c1ccc(Nc2nccc(-c3cccnc3)n2)cc1 | 33.5 | – |
